Here are results for 4 compounds from article PMC12297293 (Nature Communications, 2025).

Substitutions are numbered along the chain they refer to. Counter-ions that a name gives are not always drawn. Like-named read-outs stand apart in the source and are kept apart here.

In one assay the target is T1, human GMPK (Homo sapiens, UniProt Q16774).
T1 sequence (Q16774 1-197): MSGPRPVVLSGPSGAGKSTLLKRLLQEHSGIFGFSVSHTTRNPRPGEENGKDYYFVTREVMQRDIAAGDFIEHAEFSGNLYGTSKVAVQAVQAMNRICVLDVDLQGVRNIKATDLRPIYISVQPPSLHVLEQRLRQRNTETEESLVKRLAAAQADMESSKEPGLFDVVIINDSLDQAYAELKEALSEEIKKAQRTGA
The experiment in a line: NMR chemical shift perturbation titration. The format is binding. A digest of the protocol:
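15N-GMPK was expressed in M9 medium with 0.5 mM IPTG at 16 °C for 20 h, then diluted to 50–100 μM in 20 mM HEPES, 150 mM NaCl, pH 7.5, 10% D2O. 1H-15N HSQC at 298 K, 700 MHz with cryoprobe. Assignments transferred from BMRB 27151; overlapped peaks excluded. Chemical shift perturbations globally fitted to a one-site model with Kd shared across residues.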

Assay [1] deals with T2, human GMPK wild type (Homo sapiens, UniProt Q16774).
T2 sequence (Q16774 1-197): T1 sequence (Q16774 1-197)
The assay is described as follows: NADH-dependent enzyme activity assay, wild-type GMPK. The format is biochemical.

Another assay addresses T3, GMPK R148A mutant (Homo sapiens, UniProt Q16774, R148A).
T3 sequence (Q16774 1-197 R148A): T1 sequence (Q16774 1-197) with R148A
The assay is described as follows: ITC binding, GMPK R148A. As to conditions: R148A vs wild type. A digest of the protocol: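 Mutant made by homologous recombination and Sanger-verified, then expressed in E. coli Rosetta (DE3). Purified by Ni column, ULP1 cleavage of the SUMO tag and SEC (20 mM HEPES, 150 mM NaCl, pH 7.5). ITC at 25 °C with 50 μM protein in the cell and 1.25 or 2.5 mM GMP in the syringe. Injections: 1 μL, then 19 × 2 μL.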

In assay [2] the target is T2, human GMPK wild type. The experiment in a line: ITC binding of nucleotides to wild-type GMPK. A digest of the protocol: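 ITC at 25 °C with recombinant human GMPK: SUMO-tagged, expressed in E. coli Rosetta (DE3), Ni-purified, tag cut with ULP1, then SEC. Both partners were in 20 mM HEPES pH 7.5 with 150 mM KCl. Cell held 50 μM GMPK; syringe held 1 mM GMP. One 1 μL injection was followed by 19 × 2 μL injections. Triplicate experiments.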

The target in another assay is T4, GMPK-ATPγS mixture (Homo sapiens, UniProt Q16774).
T4 sequence (Q16774 1-197): T1 sequence (Q16774 1-197)
The experiment in a line: ITC of GMP into GMPK-ATPγS mixture. The conditions noted are these: GMP binding after prior incubation of ATPγS. Put shortly:
(§1)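 GMP titrated into a preformed nucleotide–enzyme mixture by ITC at 25 °C. Cell held 50 μM recombinant human GMPK premixed with 0.5 mM ADP or ATPγS. Syringe held 2 or 2.5 mM GMP. One 1 μL injection, then 19 × 2 μL. Fitted Kd reported.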

Another assay deals with T5, GMPK-ADP mixture (Homo sapiens, UniProt Q16774).
T5 sequence (Q16774 1-197): T1 sequence (Q16774 1-197)
The experiment in a line: ITC of GMP into GMPK-ADP mixture. The conditions noted are these: GMP binding after incubation of ADP. A digest of the protocol: as §1

Turning to `Nc1ncnc2c1ncn2[C@@H]1O[C@H](CO[P@](=O)(O)O[P@](=O)(O)O[P@@](=O)(O)S)[C@@H](O)[C@H]1O` [ATPγS, reference compound], at human GMPK, the Kd stood at 30 µM.
Consider `O=S(=O)(O)O` [sulfate ions, sulfate ion], for which the Kd at human GMPK (read-out: Kd from NMR titration, binding to the p-loop region of GMPK) amounted to 5600 µM. For the same compound, the mode of inhibition entry at human GMPK wild type [1] (Michaelis-Menten curves for ATP under 1, 5 and 10 mM SO4 2-) is “competitive inhibitor of ATP”.
In the case of `Nc1nc2c(ncn2[C@@H]2O[C@H](COP(=O)(O)O)[C@@H](O)[C@H]2O)c(=O)[nH]1` [GMP], the “weakening of GMP binding by R148A mutagenesis” value at GMPK R148A mutant turned out to be 1.7 fold. Also, the Kd at human GMPK wild type [2] (GMP binding to GMPK without prior incubation) was 32 µM; at human GMPK wild type [2] (read-out: Mean Kd, GMP into GMPK, 150 mM KCl, triplicate experiments), 7.1 µM; at GMPK-ATPγS mixture it was 170 µM; at GMPK-ADP mixture, 60 µM.
Take `[Cl-].[K+]` [KCl, potassium chloride]: the “decrease of kcat at 150 mM relative to 10 mM” value at human GMPK wild type [1] (150 mM vs 10 mM potassium ions) amounted to 1.5 fold. Besides, the “K+ concentration at which the initial reaction rate reached its maximum” value at human GMPK wild type [1] (saturating substrate conditions) is reported as “about 7.5 mM”.
